The text below walks through data of article PMC5204206 (ACS Omega, 2016).

The conditions of data set [1]: cited from earlier work.
For data set [2], the target named is T1, streptavidin (SA) (Streptomyces avidinii, UniProt P22629). Put plainly: Comparison of Trp-FRET acceptors. To be noted: for FF (FRET fold effect): FF = Iad/Ia; for Iad (intensity of FRET acceptor, sensitivity): acceptor 100 nM bound to SA 400 nM, Ex. 295 nm, at Em. λmax, normalized to Id; for E (efficiency of FRET with tryptophan) / Fold less sensitive than PB (12) as Trp-FRET acceptor: bound to SA; for E (efficiency of FRET with tryptophan): E = 1 – Ida/Id. Put shortly:
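Biotin-linked fluorophore acceptors (100 nM) bound to streptavidin (400 nM, as monomer) in PBS pH 7.4. Tryptophan excited at 295 nm; acceptor intensity (Iad) read at its emission λmax and normalized to donor intensity (Id). FRET efficiency E = 1 − Ida/Id; fold effect FF = Iad/Ia.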

Data set [3] is described as follows: Photophysical properties of probes in PBS. Format: physicochemical. To be noted: for ε (molar extinction coefficient): PBS (0.5% DMSO), at absorbance λmax; for Fold by which PB-derived probe 12 is brighter than this probe: aqueous PBS (pH 7.4). The procedure, abridged: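 ε: Beer's-law plots of absorbance at λmax vs concentration in PBS (0.5% DMSO), 1 cm path; least-squares fit through zero. Spectra: 32 µM for absorbance, 50 nM for emission, excited at λmax. Φ by Williams' method: excitation 396 nm, integrated emission 415–700 nm at 5–160 nM, plotted against absorbance extrapolated from higher concentrations; coumarin 102 standard (Φ = 0.66 in water).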

Data set [4] deals with T1, streptavidin (SA). The experiment in a line: Direct binding to SA quantified by Trp-FRET. The procedure, abridged: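 Tryptophan excited at 295 nm, emission read at 460 nm, averaged over three readings. SA-alone and free-probe signals subtracted, then corrected by quenching ratio (Iad = IFRET/Qr). Plotted against SA monomer concentration; one-site specific binding fit, triplicate.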

Data set [5] has as its target T1, streptavidin (SA). The experiment in a line: Isothermal titration calorimetry. Format: binding. On the technique in general: Isothermal titration calorimetry measures the heat released or taken up as one component is titrated into another.
Data set [6] deals with T1, streptavidin (SA). The experiment in a line: Binding to SA by quenching or enhancement of PB fluorescence. Put shortly:
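Streptavidin at varied concentrations (spanning at least 20–80% complexation) incubated 1 h at room temperature with shaking in PBS pH 7.4 with fixed PB-linked probe (5 or 25 nM). Ex 400 nm, em 460 nm. SA-alone background subtracted. Change in fluorescence normalized and plotted against SA monomer concentration; one-site specific binding fit, triplicate. For one probe, the three highest SA concentrations (64–256 nM) were excluded.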

Data set [7] deals with T1, streptavidin (SA). The experiment in a line: Competition binding.

Structures are written as SMILES. Like-named read-outs stand apart in the source and are kept apart here.

T1 sequence (P22629 25-183): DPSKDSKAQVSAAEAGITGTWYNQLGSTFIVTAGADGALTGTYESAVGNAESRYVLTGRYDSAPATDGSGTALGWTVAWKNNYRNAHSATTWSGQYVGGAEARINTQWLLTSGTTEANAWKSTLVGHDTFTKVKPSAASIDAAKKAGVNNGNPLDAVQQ

On to `O=C(O)c1cc2cc(F)c(O)c(F)c2oc1=O` [PB, 6,8-Difluoro-7-hydroxy-2-oxo-2H-chromene-3-carboxylic Acid, reference compound], for which, in data set [1], the “ε (molar extinction coefficient)” value is 29 500 M^–1 cm^–1.

As to `O=C(O)CCCC[C@@H]1SC[C@@H]2NC(=O)N[C@@H]21` [biotin, reference compound], the “Effect of competitor on FRET from 12 bound to SA” value at streptavidin (SA) [2] (biotin 10 μM, 12 100 nM, SA monomer 400 nM) is reported as “blocked FRET”.

With `O=C(CCCC[C@@H]1SC[C@@H]2NC(=O)N[C@@H]21)NCCNC(=O)c1cc2cc(F)c(O)c(F)c2oc1=O` [compound 12, 6,8-Difluoro-7-hydroxy-2-oxo-N-(2-(5-((3aS,4S,6aR)-2-oxohexahydro-1H-thieno[3,4-d]imidazol-4-yl)pentanamido)ethyl)-2H-chromene-3-carboxamide], at streptavidin (SA) [2], the “FF (FRET fold effect)” value came to 19.2; the “Iad (intensity of FRET acceptor, sensitivity)” value (shortened to “Iad”) is reported as 3.3; the “E (efficiency of FRET with tryptophan)” value came out at 0.40. In addition, the “ε (molar extinction coefficient)” value in data set [3] is 24 200 M^–^1cm^–^1. The “Φf (quantum yield)” value in data set [3] (PBS, relative to coumarin 102) was 0.74.

Regarding `O=C(CCCC[C@@H]1SC[C@@H]2NC(=O)N[C@@H]21)NCCNC(=O)Cc1cc(=O)oc2cc(O)ccc12` [compound 14, N-(2-(2-(7-Hydroxy-2-oxo-2H-chromen-4-yl)acetamido)ethyl)-5-((3aS,4S,6aR)-2-oxohexahydro-1H-thieno[3,4-d]imidazol-4-yl)pentanamide], the “Φf (quantum yield)” value in data set [1] was 0.47[6]. Besides, on streptavidin (SA) [2], the “FF (FRET fold effect)” value is 4.8; the “Iad” value is 2.2; the “E (efficiency of FRET with tryptophan)” value came out at 0.21. For the same molecule, the “Fold less sensitive than PB (12) as Trp-FRET acceptor” value at streptavidin (SA) [2] (compared with 12) was 1.5 fold. Further, the “Reduction of FRET fold effect (FF), factor” value on streptavidin (SA) [2] (compared with 12, due to increased excitation at 295 nm) came to 4. In addition, in data set [3], the “ε (molar extinction coefficient)” value worked out at 7800 M^–^1cm^–^1 and the “Fold by which PB-derived probe 12 is brighter than this probe” value was approximately 3 fold.

Consider `CN(C)c1ccc2c(CC(=O)NCCNC(=O)CCCC[C@@H]3SC[C@@H]4NC(=O)N[C@@H]43)cc(=O)oc2c1` [compound 15, N-(2-(2-(7-(Dimethylamino)-2-oxo-2H-chromen-4-yl)acetamido)ethyl)-5-((3aS,4S,6aR)-2-oxohexahydro-1H-thieno[3,4-d]imidazol-4-yl)pentanamide], for which the “Φf (quantum yield)” value in data set [1] was 0.06[6]. On streptavidin (SA) [2], the “FF (FRET fold effect)” value stood at 8.0; the “Iad” value is given as 0.6; the “E (efficiency of FRET with tryptophan)” value came out at 0.35. In addition, the “Fold less sensitive than PB (12) as Trp-FRET acceptor” value at streptavidin (SA) [2] (compared with 12) was 6 fold. Moreover, in data set [3], the “ε (molar extinction coefficient)” value is on record as 11 600 M^–^1cm^–^1 and the “Fold by which PB-derived probe 12 is brighter than this probe” value is approximately 17 fold.

As a reminder, the Kd is the concentration at which binding is half-saturated. Low values mean higher affinity, high ones lower affinity. As for `O=C(CCCC[C@@H]1SC[C@@H]2NC(=S)N[C@@H]21)NCCNC(=O)c1cc2cc(F)c(O)c(F)c2oc1=O` [compound 17, 6,8-Difluoro-7-hydroxy-2-oxo-N-(2-(5-((3aS,4S,6aR)-2-thioxohexahydro-1H-thieno[3,4-d]imidazol-4-yl)pentanamido)ethyl)-2H-chromene-3-carboxamide], the values for the Kd at streptavidin (SA) [4] and at streptavidin (SA) [5] were 11 ± 2 nM and 12 ± 4 nM, respectively. Besides, the “Change of fluorescence of PB-linked ligand on binding to SA” value on streptavidin (SA) [6] is “partially quenched”.

With `C[C@@H]1NC(=S)N[C@@H]1CCCCCC(=O)NCCNC(=O)c1cc2cc(F)c(O)c(F)c2oc1=O` [compound 18, 6,8-Difluoro-7-hydroxy-N-(2-(6-((4R,5S)-5-methyl-2-thioxoimidazolidin-4-yl)hexanamido)ethyl)-2-oxo-2H-chromene-3-carboxamide], the results for the Kd at streptavidin (SA) [4] and at streptavidin (SA) [5] were 145 ± 19 nM and 125 ± 45 nM, respectively. Moreover, the “Change of fluorescence of PB-linked ligand on binding to SA” value at streptavidin (SA) [6] is “enhanced”.

The term Ki denotes the equilibrium dissociation constant of an inhibitor or competing ligand from its target. For the molecule `C[C@@H]1NC(=S)N[C@@H]1CCCCCC(=O)O` [compound 20, 6-((4R,5S)-5-Methyl-2-thioxoimidazolidin-4-yl)hexanoic Acid], the dissociation constant (Kd) at streptavidin (SA) [5] is 1550 ± 270 nM. In addition, the inhibition constant (Ki) at streptavidin (SA) [7] was 1350 ± 180 nM.

Take `COC(=O)CCCCC[C@H]1NC(=S)N[C@H]1C` [compound 21, Methyl 6-((4R,5S)-5-methyl-2-thioxoimidazolidin-4-yl)hexanoate]: the inhibitory constant (Ki) at streptavidin (SA) [7] came out at 693 ± 91 nM.

In turn, `C[C@@H]1NC(=S)NC1CCCCCC(=O)OCc1ccccc1` (stereo partly drawn) [compound 22, Benzyl 6-((5S)-5-methyl-2-thioxoimidazolidin-4-yl)hexanoate] yielded a Ki at streptavidin (SA) [7] of 188 ± 25 nM.
